Measured values taken from ChEMBL document CHEMBL1151774, “Synthesis and biological evaluation of new N-linked 5-triazolylmethyl oxazolidinones” (Eur J Med Chem, 2008).
In brackets after ≈: the same amount, converted by molar mass.

Legend:
Staphylococcus aureus [1] = assay: Antimicrobial activity against Staphylococcus aureus ATCC 29213 after 16 to 18 hrs by agar dilution method; assay type: functional
Staphylococcus aureus [2] = assay: Antimicrobial activity against methicillin-susceptible Staphylococcus aureus after 16 to 18 hrs by agar dilution method; assay type: functional
Staphylococcus aureus [3] = assay: Antimicrobial activity against methicillin-resistant Staphylococcus aureus after 16 to 18 hrs by agar dilution method; assay type: functional
Streptococcus pneumoniae = assay: Antimicrobial activity against sStreptococcus pneumoniae after 16 to 18 hrs by agar dilution method; assay type: functional
Enterococcus faecalis = assay: Antimicrobial activity against Enterococcus faecalis after 16 to 18 hrs by agar dilution method; assay type: functional
[4] = Cmax in Sprague-Dawley rat at 10 mg/kg, po; assay type: ADME, organism-based; set-up: dose 10 mg/kg, route oral; conditions: in vivo
In short: (§1)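 Single dose given orally (10 or 50 mg/kg) or intravenously (10 mg/kg). Serial 300 µL blood samples were taken from the retrobulbar vein. Plasma was quantified by LC-MS. Parameters came from mean plasma concentration by non-compartmental analysis. F is absolute oral bioavailability, assuming linear pharmacokinetics.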

[5] = Cmax in Sprague-Dawley rat at 50 mg/kg, po; assay type: ADME, organism-based; set-up: dose 50 mg/kg, route oral; conditions: in vivo; in short: as §1
[6] = Tmax in Sprague-Dawley rat at 10 mg/kg, po; assay type: ADME, organism-based; set-up: dose 10 mg/kg, route oral; conditions: in vivo; in short: as §1
[7] = Tmax in Sprague-Dawley rat at 50 mg/kg, po; assay type: ADME, organism-based; set-up: dose 50 mg/kg, route oral; conditions: in vivo; in short: as §1
[8] = Elimination half life in Sprague-Dawley rat at 10 mg/kg, po; assay type: ADME, organism-based; set-up: dose 10 mg/kg, route oral; conditions: in vivo, read-out: beta t1/2 (converted); in short: as §1
[9] = Elimination half life in Sprague-Dawley rat at 50 mg/kg, po; assay type: ADME, organism-based; set-up: dose 50 mg/kg, route oral; conditions: in vivo, read-out: beta t1/2 (converted); in short: as §1
Rattus norvegicus [10] = assay: (§2) AUC (0 to infinity) in Sprague-Dawley rat at 10 mg/kg, po; assay type: ADME, organism-based, Plasma; set-up: time infinity, dose 10 mg/kg, route oral; conditions: in vivo; in short: as §1
Rattus norvegicus [11] = assay: (§3) AUC (0 to infinity) in Sprague-Dawley rat at 50 mg/kg, po; assay type: ADME, organism-based, Plasma; set-up: time infinity, dose 50 mg/kg, route oral; conditions: in vivo; in short: as §1
[12] = AUC (0 to infinity) in Sprague-Dawley rat at 10 mg/kg, iv; assay type: ADME, organism-based; set-up: time infinity, dose 10 mg/kg, route intravenous; conditions: plasma; in short: as §1
[13] = Clearance in Sprague-Dawley rat at 10 mg/kg, iv; assay type: ADME, organism-based; set-up: dose 10 mg/kg, route intravenous; conditions: in vivo; in short: as §1
[14] = Oral bioavailability in Sprague-Dawley rat at 10 mg/kg; assay type: ADME, organism-based; conditions: in vivo; in short: as §1
[15] = Elimination half life in Sprague-Dawley rat at 10 mg/kg, iv; assay type: ADME, organism-based; set-up: dose 10 mg/kg, route intravenous; conditions: in vivo, read-out: beta t1/2 (converted); in short: as §1
Staphylococcus aureus [16] = assay: Antimicrobial activity against methicillin-resistant Staphylococcus aureus 05-2 infected in po dosed KunMing SPF mouse; assay type: functional
In short: (§4)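 Mice given a lethal systemic infection by intraperitoneal injection of the MLD inoculum of MRSA 05-2. Compound dosed orally or by i.v. injection in 0.9% NaCl immediately and 4 h post-infection. ED50 (dose curing 50% of infected mice) calculated by the Bliss method on day 7 post-infection, with 95% confidence ranges.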

Staphylococcus aureus [17] = assay: Antimicrobial activity against methicillin-resistant Staphylococcus aureus 05-2 infected in iv dosed KunMing SPF mouse; assay type: functional; in short: as §4
[18] = as §2; assay type: ADME, organism-based, Plasma; set-up: time infinity, dose 10 mg/kg, route oral; conditions: Sprague-Dawley, plasma; in short: as §1
[19] = as §3; assay type: ADME, organism-based, Plasma; set-up: time infinity, dose 50 mg/kg, route oral; conditions: Sprague-Dawley, plasma; in short: as §1
[20] = Clearance in Sprague-Dawley rat at 10 mg/kg, po; assay type: ADME, organism-based; set-up: dose 10 mg/kg, route oral; conditions: in vivo; in short: as §1
[21] = Clearance in Sprague-Dawley rat at 50 mg/kg, po; assay type: ADME, organism-based; set-up: dose 50 mg/kg, route oral; conditions: in vivo; in short: as §1
Staphylococcus aureus [22] = assay: Antimicrobial activity against methicillin-resistant Staphylococcus aureus 05-2 infected in sc dosed KunMing SPF mouse; assay type: functional

Structure (SMILES) | MIC (Staphylococcus aureus [1]) | MIC (Staphylococcus aureus [2]) | MIC (Staphylococcus aureus [3]) | MIC (Streptococcus pneumoniae) | MIC (Enterococcus faecalis) | ED50 (Staphylococcus aureus [17]) | also measured
O=C1O[C@@H](Cn2ccnn2)CN1c1ccc(N2CCN(Cc3ccc([N+](=O)[O-])o3)CC2)c(F)c1 | 0.06 µg/mL (≈ 0.127 µM) | 0.06 µg/mL (≈ 0.127 µM) | 0.06 µg/mL (≈ 0.127 µM) | 0.03 µg/mL (≈ 0.0636 µM) | 0.25 µg/mL (≈ 0.53 µM) | – | Cmax [4]: 5440 ng/mL; Cmax [5]: 16900 ng/mL; Tmax [6]: 0.25 h; Tmax [7]: 0.5 h; half-life [8]: 1.51 h; half-life [9]: 1.66 h; AUC (Rattus norvegicus [10]): 19400 ng·h/mL; AUC (Rattus norvegicus [11]): 139000 ng·h/mL; AUC(0-inf) [12]: 18900 ng·h/mL; clearance [13]: 16.2 mL/min/kg; bioavailability [14]: 103%; half-life [15]: 1.18 h
O=C1O[C@@H](Cn2ccnn2)CN1c1ccc(N2CCN(Cc3cccs3)CC2)c(F)c1 | 0.06 µg/mL (≈ 0.136 µM) | 0.06 µg/mL (≈ 0.136 µM) | 0.06 µg/mL (≈ 0.136 µM) | 0.06 µg/mL (≈ 0.136 µM) | 2 µg/mL (≈ 4.52 µM) | – | –
O=C1O[C@@H](Cn2ccnn2)CN1c1ccc(N2CCN(Cc3ccco3)CC2)c(F)c1 | 0.06 µg/mL (≈ 0.141 µM) | 0.06 µg/mL (≈ 0.141 µM) | 0.5 µg/mL (≈ 1.17 µM) | 0.5 µg/mL (≈ 1.17 µM) | 0.5 µg/mL (≈ 1.17 µM) | 12 mg/kg | ED50 (Staphylococcus aureus [16]): 12.3 mg/kg
O=C1O[C@@H](Cn2ccnn2)CN1c1ccc(N2CCN(Cc3ccoc3)CC2)c(F)c1 | 0.008 µg/mL (≈ 0.0188 µM) | 0.008 µg/mL (≈ 0.0188 µM) | 0.03 µg/mL (≈ 0.0703 µM) | 0.03 µg/mL (≈ 0.0703 µM) | 0.5 µg/mL (≈ 1.17 µM) | 6.99 mg/kg | ED50 (Staphylococcus aureus [16]): 7.47 mg/kg; Cmax [4]: 3040 ng/mL; Cmax [5]: 10700 ng/mL; Tmax [6]: 0.88 h; Tmax [7]: 1.9 h; half-life [8]: 2.76 h; half-life [9]: 8.6 h; AUC(0-inf) [18]: 16400 ng·h/mL; AUC(0-inf) [19]: 85800 ng·h/mL; AUC(0-inf) [12]: 26200 ng·h/mL; CL/F [20]: 10.5 mL/min/kg; CL/F [21]: 8.86 mL/min/kg; clearance [13]: 6.98 mL/min/kg; bioavailability [14]: 62.7%; half-life [15]: 2.95 h
Nc1cccc(CN2CCN(c3ccc(N4C[C@H](Cn5ccnn5)OC4=O)cc3F)CC2)c1 | 0.25 µg/mL (≈ 0.554 µM) | 0.25 µg/mL (≈ 0.554 µM) | 0.5 µg/mL (≈ 1.11 µM) | 0.5 µg/mL (≈ 1.11 µM) | 0.5 µg/mL (≈ 1.11 µM) | – | –
O=C1O[C@@H](Cn2ccnn2)CN1c1ccc(N2CCN(Cc3cccnc3)CC2)c(F)c1 | 0.125 µg/mL (≈ 0.286 µM) | 0.125 µg/mL (≈ 0.286 µM) | 1 µg/mL (≈ 2.29 µM) | 1 µg/mL (≈ 2.29 µM) | 1 µg/mL (≈ 2.29 µM) | – | –
O=Cc1ccc(CN2CCN(c3ccc(N4C[C@H](Cn5ccnn5)OC4=O)cc3F)CC2)cc1 | 0.008 µg/mL (≈ 0.0172 µM) | 1 µg/mL (≈ 2.15 µM) | 0.25 µg/mL (≈ 0.538 µM) | 1 µg/mL (≈ 2.15 µM) | 2 µg/mL (≈ 4.31 µM) | – | –
Cc1ccsc1CN1CCN(c2ccc(N3C[C@H](Cn4ccnn4)OC3=O)cc2F)CC1 | 1 µg/mL (≈ 2.19 µM) | 1 µg/mL (≈ 2.19 µM) | 4 µg/mL (≈ 8.76 µM) | 4 µg/mL (≈ 8.76 µM) | 4 µg/mL (≈ 8.76 µM) | – | –
Cc1ccc(CN2CCN(c3ccc(N4C[C@H](Cn5ccnn5)OC4=O)cc3F)CC2)o1 | 0.125 µg/mL (≈ 0.284 µM) | 0.125 µg/mL (≈ 0.284 µM) | 1 µg/mL (≈ 2.27 µM) | 2 µg/mL (≈ 4.54 µM) | 2 µg/mL (≈ 4.54 µM) | – | –
O=C1O[C@@H](Cn2ccnn2)CN1c1ccc(N2CCN(Cc3ccsc3)CC2)c(F)c1 | 0.06 µg/mL (≈ 0.136 µM) | 0.06 µg/mL (≈ 0.136 µM) | 1 µg/mL (≈ 2.26 µM) | 0.5 µg/mL (≈ 1.13 µM) | 1 µg/mL (≈ 2.26 µM) | – | –
CC(=O)NC[C@H]1CN(c2ccc(N3CCOCC3)c(F)c2)C(=O)O1 [LINEZOLID] | 0.5 µg/mL (≈ 1.48 µM) | 0.5 µg/mL (≈ 1.48 µM) | 1 µg/mL (≈ 2.96 µM) | – | – | 8.45 mg/kg | ED50 (Staphylococcus aureus [16]): 8.45 mg/kg
CN[C@H](CC(C)C)C(=O)N[C@H]1C(=O)N[C@@H](CC(N)=O)C(=O)N[C@H]2C(=O)N[C@H]3C(=O)N[C@H](C(=O)N[C@H](C(=O)O)c4cc(O)cc(O)c4-c4cc3ccc4O)[C@H](O)c3ccc(c(Cl)c3)Oc3cc2cc(c3O[C@@H]2O[C@H](CO)[C@@H](O)[C@H](O)[C@H]2O[C@H]2C[C@](C)(N)[C@H](O)[C@H](C)O2)Oc2ccc(cc2Cl)[C@H]1O [VANCOMYCIN] | 0.125 µg/mL (≈ 0.0863 µM) | 0.125 µg/mL (≈ 0.0863 µM) | – | 1 µg/mL (≈ 0.69 µM) | 1 µg/mL (≈ 0.69 µM) | 6.54 mg/kg | ED50 (Staphylococcus aureus [22]): 6 mg/kg
